Each structure is given as a SMILES string.

Series [1] has as its target T1, UDP-glucuronosyltransferase 2B15 (Homo sapiens, UniProt P54855).
T1 sequence (P54855 whole entry): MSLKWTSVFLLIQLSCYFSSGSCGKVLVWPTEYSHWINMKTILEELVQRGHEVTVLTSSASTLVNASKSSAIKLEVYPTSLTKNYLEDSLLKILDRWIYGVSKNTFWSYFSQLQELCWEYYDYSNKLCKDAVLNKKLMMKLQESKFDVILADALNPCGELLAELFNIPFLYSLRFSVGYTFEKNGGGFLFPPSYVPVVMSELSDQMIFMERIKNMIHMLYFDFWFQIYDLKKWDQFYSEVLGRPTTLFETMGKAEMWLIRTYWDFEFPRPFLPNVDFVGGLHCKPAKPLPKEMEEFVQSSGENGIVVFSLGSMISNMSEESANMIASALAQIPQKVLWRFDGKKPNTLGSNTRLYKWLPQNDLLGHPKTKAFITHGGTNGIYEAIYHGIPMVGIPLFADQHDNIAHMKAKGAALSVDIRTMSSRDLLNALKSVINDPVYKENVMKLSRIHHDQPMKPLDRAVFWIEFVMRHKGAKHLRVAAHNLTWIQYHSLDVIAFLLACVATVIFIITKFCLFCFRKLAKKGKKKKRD
The series can be described thus: Drug metabolism assessed as human UGT2B15-mediated glucuronidation expressed in baculovirus infected insect sf9 cells incubated for 5 mins prior to UDPGA addition measured after 5 to 30 mins by LC-UV analysis. Format: ADME. In outline: (§1)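 Microsomes or Sf-9 Supersomes (5 µg protein in 200 µL 100 mM potassium phosphate pH 7.4) pre-treated with alamethicin on ice 15 min; substrate 10 µM final (2% DMSO), MgCl2 and saccharolactone 10 mM each; 5 min preincubation at 37 °C, then UDPGA to start. Samples taken at 5, 10, 15, 30 min (or 2, 5, 10, 15 min) into ACN with internal standard; LC-UV-ESI-MS/MS.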

The target in series [2] is T2, UDP-glucuronosyltransferase 1A7 (Homo sapiens, UniProt Q9HAW7).
T2 sequence (Q9HAW7 whole entry): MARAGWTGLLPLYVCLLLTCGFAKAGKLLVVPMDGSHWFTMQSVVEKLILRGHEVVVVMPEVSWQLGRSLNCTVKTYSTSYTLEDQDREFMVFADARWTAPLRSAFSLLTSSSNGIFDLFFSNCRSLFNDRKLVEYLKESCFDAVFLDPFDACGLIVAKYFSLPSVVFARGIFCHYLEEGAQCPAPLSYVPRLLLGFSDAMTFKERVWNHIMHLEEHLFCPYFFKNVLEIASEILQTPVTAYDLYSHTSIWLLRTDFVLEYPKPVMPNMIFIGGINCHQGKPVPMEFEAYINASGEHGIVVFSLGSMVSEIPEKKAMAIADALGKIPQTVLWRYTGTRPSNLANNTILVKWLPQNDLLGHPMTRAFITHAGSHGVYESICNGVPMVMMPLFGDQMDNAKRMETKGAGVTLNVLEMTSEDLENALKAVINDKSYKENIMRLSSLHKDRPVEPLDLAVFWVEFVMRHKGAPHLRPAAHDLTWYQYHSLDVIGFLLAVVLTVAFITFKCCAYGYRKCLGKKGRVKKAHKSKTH
The series is described as follows: Drug metabolism assessed as human UGT1A7-mediated glucuronidation expressed in baculovirus infected insect sf9 cells incubated for 5 mins prior to UDPGA addition measured after 5 to 30 mins by LC-UV analysis. The class given is ADME. The method in brief:
as §1

Series [3] is described as follows: Drug metabolism in microsomes (unknown origin) assessed as retention time treated with 10 uM triclocarban by LC-UV-MS method. The class given is ADME, Microsome.
Series [4] concerns the target T3, UDP-glucuronosyltransferase 2B4 (Homo sapiens, UniProt P06133).
T3 sequence (P06133 whole entry): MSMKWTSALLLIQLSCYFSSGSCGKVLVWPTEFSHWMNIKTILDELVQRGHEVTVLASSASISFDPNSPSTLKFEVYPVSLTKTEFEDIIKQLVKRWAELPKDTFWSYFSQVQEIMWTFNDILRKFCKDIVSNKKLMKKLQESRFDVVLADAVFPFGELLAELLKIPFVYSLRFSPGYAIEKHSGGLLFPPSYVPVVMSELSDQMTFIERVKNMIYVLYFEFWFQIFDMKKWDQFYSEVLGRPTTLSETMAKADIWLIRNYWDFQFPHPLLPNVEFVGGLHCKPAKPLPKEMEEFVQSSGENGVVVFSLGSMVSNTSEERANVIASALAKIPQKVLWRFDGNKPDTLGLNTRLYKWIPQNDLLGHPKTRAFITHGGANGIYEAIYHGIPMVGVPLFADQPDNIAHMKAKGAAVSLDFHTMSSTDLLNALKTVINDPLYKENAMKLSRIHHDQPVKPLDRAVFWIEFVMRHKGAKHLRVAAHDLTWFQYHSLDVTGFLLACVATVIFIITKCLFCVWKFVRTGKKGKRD
The series can be described thus: Drug metabolism assessed as human UGT2B4-mediated glucuronidation expressed in baculovirus infected insect sf9 cells incubated for 5 mins prior to UDPGA addition measured after 5 to 30 mins by LC-UV analysis. The class given is ADME. In outline: as §1

The target of series [5] is T4, UDP-glucuronosyltransferase 1A8 (Homo sapiens, UniProt Q9HAW9).
T4 sequence (Q9HAW9 whole entry): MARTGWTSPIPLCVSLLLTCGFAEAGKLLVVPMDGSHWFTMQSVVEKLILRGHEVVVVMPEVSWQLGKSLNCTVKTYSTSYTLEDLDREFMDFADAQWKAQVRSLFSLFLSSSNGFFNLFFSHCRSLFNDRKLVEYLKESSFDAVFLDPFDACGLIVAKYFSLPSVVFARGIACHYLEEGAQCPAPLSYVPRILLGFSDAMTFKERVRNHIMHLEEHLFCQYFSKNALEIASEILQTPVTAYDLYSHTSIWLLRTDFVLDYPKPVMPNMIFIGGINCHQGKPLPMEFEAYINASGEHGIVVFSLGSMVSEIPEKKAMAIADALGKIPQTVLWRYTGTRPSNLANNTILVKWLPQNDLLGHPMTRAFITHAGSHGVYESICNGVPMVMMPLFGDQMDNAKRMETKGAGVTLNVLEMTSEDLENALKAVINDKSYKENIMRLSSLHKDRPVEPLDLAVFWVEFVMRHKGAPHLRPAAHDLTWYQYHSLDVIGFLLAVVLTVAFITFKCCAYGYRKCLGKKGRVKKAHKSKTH
The series is described as follows: Drug metabolism assessed as human UGT1A8-mediated glucuronidation expressed in baculovirus infected insect sf9 cells incubated for 5 mins prior to UDPGA addition measured after 5 to 30 mins by LC-UV analysis. The class given is ADME. In outline: as §1

`O=C(Nc1ccc(Cl)c(O)c1)Nc1ccc(Cl)c(Cl)c1`: the Drug metabolism entry in series [1] is recorded as “metabolite_not_detected”; in series [2] it was 1700 pmol/min/mg; in series [4], “metabolite_not_detected”; in series [5], 9400 pmol/min/mg. Besides, the Retention_time in series [3] was 4.61 min.
For the compound `O=C(Nc1ccc(Cl)c(Cl)c1)Nc1ccc(Cl)cc1O`, the Drug metabolism entry in series [1] is “metabolite_not_detected”; in series [2] it was 870 pmol/min/mg; in series [4] it was “metabolite_not_detected”; in series [5] it was 5700 pmol/min/mg. In addition, the Retention_time in series [3] was found to be 6.81 min.
Consider `O=C(Nc1ccc(Cl)cc1)Nc1cc(Cl)c(Cl)cc1O`, for which the Drug metabolism entry in series [1] was “metabolite_not_detected”; in series [2], 1100 pmol/min/mg; in series [4], “metabolite_not_detected”; in series [5], 5000 pmol/min/mg. For the same compound, the Retention_time in series [3] worked out at 7.45 min.
